{"source": "paper PMC5665024", "about": "(Chemical research in toxicology, 2017)", "key": {"[1]": {"test": "Solubility limit of honokiol in polymerase buffer", "format": "physicochemical"}, "pol β binding to DNA": {"target": "pol β binding to DNA (Homo sapiens, UniProt P06746)", "test": "Polymerase–DNA interaction, electrophoretic mobility shift assay, pol β", "conditions": "for inhibition of DNA binding to polymerase (EMSA): honokiol up to 200 μM, polymerase in excess of DNA"}, "pol λ binding to DNA": {"target": "T1, pol λ binding to DNA (Homo sapiens, UniProt Q9UGP5)", "T1 sequence (Q9UGP5 1-575)": "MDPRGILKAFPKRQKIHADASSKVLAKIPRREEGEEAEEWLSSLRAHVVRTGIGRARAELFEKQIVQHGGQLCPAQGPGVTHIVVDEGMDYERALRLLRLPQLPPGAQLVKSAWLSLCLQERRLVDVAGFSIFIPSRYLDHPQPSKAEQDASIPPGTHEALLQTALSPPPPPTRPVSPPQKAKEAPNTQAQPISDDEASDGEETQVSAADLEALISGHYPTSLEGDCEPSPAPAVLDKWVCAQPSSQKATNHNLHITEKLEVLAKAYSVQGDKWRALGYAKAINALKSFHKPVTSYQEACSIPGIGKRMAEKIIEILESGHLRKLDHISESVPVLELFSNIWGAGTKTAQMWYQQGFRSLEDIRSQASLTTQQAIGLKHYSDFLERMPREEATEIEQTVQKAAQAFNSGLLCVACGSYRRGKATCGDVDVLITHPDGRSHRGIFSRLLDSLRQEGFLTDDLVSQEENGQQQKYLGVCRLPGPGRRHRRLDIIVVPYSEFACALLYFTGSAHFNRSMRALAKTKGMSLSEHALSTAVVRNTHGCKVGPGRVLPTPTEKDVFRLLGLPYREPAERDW", "test": "Polymerase–DNA interaction, electrophoretic mobility shift assay, pol λ", "conditions": "for inhibition of DNA binding to polymerase (EMSA): honokiol up to 200 μM, polymerase in excess of DNA"}, "A549 cells": {"test_system": "A549 cells", "test": "MTS assay of cell proliferation, A549", "format": "cell-based, human", "conditions": "A549, 24 h", "how_it_was_run": "(§1)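 Cells grown in DMEM with 10% FBS at 37 °C and 5% CO2. Plated at 5 × 10^3 per well, grown 24 h, then exposed 24 or 72 h to test compound alone or in pairs: 10 μM bleomycin-type or 250 μM alkylating agent added to the lignan, or 10 μM lignan added to either. DMSO 0.2% final; vehicle controls. MTS/PMS for 4 h; A492; cell-free background. Triplicate; IC50 fit, 95% CI.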"}, "UACC903 cells": {"test_system": "UACC903 cells", "test": "MTS assay of cell proliferation, UACC903", "format": "cell-based, human", "conditions": "for IC50: Homo sapiens; for −log(IC50) (95% CI): tested compound alone", "how_it_was_run": "as §1"}, "MCF7 cells": {"test_system": "MCF7 cells", "test": "MTS assay of cell proliferation, MCF7", "format": "cell-based, human", "conditions": "for IC50: Homo sapiens; for −log(IC50) (95% CI): tested compound alone", "how_it_was_run": "as §1"}, "[2]": {"test_system": "HL60 promyelocytic leukemia cells", "conditions": "mice xenografted with HL60 promyelocytic leukemia cells; cited from earlier work"}, "[3]": {"target": "human DNA polymerase β (pol β) (Homo sapiens, UniProt P06746)", "test": "Steady-state primer extension assay, pol β", "format": "biochemical"}, "rats": {"test_system": "rats", "conditions": "dose of 100 mg/kg; cited from earlier work"}, "pol η binding to DNA": {"target": "T2, pol η binding to DNA (Homo sapiens, UniProt Q9Y253)", "T2 sequence (Q9Y253 1-713)": "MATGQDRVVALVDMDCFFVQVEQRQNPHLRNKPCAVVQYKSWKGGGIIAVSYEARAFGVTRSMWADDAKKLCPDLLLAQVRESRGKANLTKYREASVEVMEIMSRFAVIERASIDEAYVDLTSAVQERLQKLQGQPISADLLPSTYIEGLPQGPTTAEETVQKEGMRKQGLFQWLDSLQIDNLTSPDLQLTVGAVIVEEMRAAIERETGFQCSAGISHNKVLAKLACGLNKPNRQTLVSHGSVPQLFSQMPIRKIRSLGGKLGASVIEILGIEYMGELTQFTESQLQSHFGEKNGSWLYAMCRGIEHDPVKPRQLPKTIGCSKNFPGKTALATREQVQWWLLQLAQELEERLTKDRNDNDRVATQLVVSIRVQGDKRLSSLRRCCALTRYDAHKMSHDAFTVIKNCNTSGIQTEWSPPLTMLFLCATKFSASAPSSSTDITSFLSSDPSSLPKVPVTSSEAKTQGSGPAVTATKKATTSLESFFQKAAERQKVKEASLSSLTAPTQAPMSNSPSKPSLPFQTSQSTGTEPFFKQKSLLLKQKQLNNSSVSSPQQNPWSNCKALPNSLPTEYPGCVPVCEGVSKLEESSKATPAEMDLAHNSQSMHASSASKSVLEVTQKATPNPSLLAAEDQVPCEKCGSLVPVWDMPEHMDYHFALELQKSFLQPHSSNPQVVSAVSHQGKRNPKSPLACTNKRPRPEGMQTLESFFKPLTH", "test": "Polymerase–DNA interaction, electrophoretic mobility shift assay, pol η", "conditions": "native PAGE"}, "GM12878 cells": {"test_system": "GM12878 cells", "test": "MTS assay of cell proliferation, GM12878", "format": "cell-based, human", "conditions": "Homo sapiens, 24 h, GM12878, 24 h incubation", "how_it_was_run": "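Lymphoblasts grown in RPMI 1640 with 15% FBS at 37 °C and 5% CO2. Plated at 5 × 10^3 per well, grown 24 h, then exposed 24 or 72 h to test compound alone or with 10 μM lignan inhibitor added. DMSO 0.2% final; vehicle controls. MTS/PMS in PBS pH 7.2 for 4 h at 37 °C; A492; cell-free background. Triplicate; normalized absorbance fitted for IC50 with 95% CI.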"}, "[4]": {"target": "DNA polymerase I from E. coli (Klenow fragment), Kf(exo-) (Escherichia coli, UniProt P00582, D355A/E357A)", "test": "Steady-state primer extension assay, Kf", "format": "biochemical"}, "[5]": {"conditions": "cited from earlier work"}, "[6]": {"target": "T3, human DNA polymerase λ (pol λ) (Homo sapiens, UniProt Q9UGP5)", "T3 sequence (Q9UGP5 1-575)": "T1 sequence (Q9UGP5 1-575)", "test": "Steady-state primer extension assay, pol λ", "format": "biochemical"}, "[7]": {"conditions": "eq 3, factor on Km/Ki, 95% confidence limits"}, "[8]": {"conditions": "eq 3, residual catalysis with HNL bound, 95% confidence limits"}}, "note": "Like-named read-outs stand apart in the source and are kept apart here.", "data": [{"molecule": "C=CCc1ccc(O)c(-c2ccc(O)c(CC=C)c2)c1", "note": "[HNL, 2-(4-hydroxy-3-prop-2-enyl-phenyl)-4-prop-2-enyl-phenol]", "values": [{"measurement": "solubility", "setting": "[1]", "value": 200, "unit": "µM"}, {"measurement": "Ki", "setting": "pol β binding to DNA", "value": "> 500", "unit": "µM"}, {"measurement": "inhibition of DNA binding to polymerase (EMSA)", "setting": "pol β binding to DNA; listed as Honokiol", "value": "does not inhibit DNA binding"}, {"measurement": "inhibition of DNA binding to polymerase (EMSA)", "setting": "pol β binding to DNA; listed as honokiol", "value": "did not inhibit the binding of the DNA to the polymerase"}, {"measurement": "Ki", "setting": "pol λ binding to DNA", "value": "> 500", "unit": "µM"}, {"measurement": "inhibition of DNA binding to polymerase (EMSA)", "setting": "pol λ binding to DNA; listed as Honokiol", "value": "does not inhibit DNA binding"}, {"measurement": "inhibition of DNA binding to polymerase (EMSA)", "setting": "pol λ binding to DNA; listed as honokiol", "value": "did not inhibit the binding of the DNA to the polymerase"}, {"measurement": "−log(IC50) (95% CI)", "setting": "A549 cells; tested compound alone", "value": "4.6 (4.5, 4.8)"}, {"measurement": "IC50", "setting": "A549 cells; Homo sapiens, read-out: −log(IC50) (95% CI), A549, 24 h, tested compound alone (converted)", "value": 25.1, "unit": "µM"}, {"measurement": "IC50", "setting": "UACC903 cells; UACC-903, 24 h, read-out: −log(IC50) (95% CI), UACC903, 24 h, tested compound alone (converted)", "value": 25.1, "unit": "µM"}, {"measurement": "IC50", "setting": "UACC903 cells; UACC-903, 72 h, read-out: −log(IC50) (95% CI), UACC903, 72 h, tested compound alone (converted)", "value": 15.8, "unit": "µM"}, {"measurement": "−log(IC50) (95% CI)", "setting": "UACC903 cells; UACC903, 24 h", "value": "4.6 (4.47, 4.8)"}, {"measurement": "−log(IC50) (95% CI)", "setting": "UACC903 cells; UACC903, 72 h", "value": "4.8 (4.65, 4.9)"}, {"measurement": "IC50", "setting": "MCF7 cells; MCF7, 24 h, read-out: −log(IC50) (95% CI), MCF7, 24 h, tested compound alone (converted)", "value": 20, "unit": "µM"}, {"measurement": "IC50", "setting": "MCF7 cells; MCF7, 72 h, read-out: −log(IC50) (95% CI), MCF7, 72 h, tested compound alone (converted)", "value": 15.8, "unit": "µM"}, {"measurement": "−log(IC50) (95% CI)", "setting": "MCF7 cells; MCF7, 24 h", "value": "4.8 (4.7, 4.8)"}, {"measurement": "−log(IC50) (95% CI)", "setting": "MCF7 cells; MCF7, 72 h", "value": "4.9 (4.8, 5.0)"}, {"measurement": "prolonging life in xenografted mice", "setting": "[2]", "value": "effective in prolonging life"}, {"measurement": "IC50", "setting": "[3]", "value": 0.6, "unit": "µM"}, {"measurement": "Ki", "setting": "[3]; Ki, hyperbolic mixed-type inhibition fit (eq 3), vs dCTP, 95% confidence limits", "value": 4, "unit": "µM"}, {"measurement": "α", "setting": "[3]; [7]", "value": "0.55 (0.31, 0.79)"}, {"measurement": "β", "setting": "[3]; [8]", "value": "0.20 (0.15, 0.25)"}, {"measurement": "inhibition mechanism versus dCTP", "setting": "[3]; steady-state kinetic analysis", "value": "mixed-type noncompetitive"}, {"measurement": "toxicity and side effects in rats", "setting": "rats", "value": "nontoxic with no side effects"}, {"measurement": "inhibition of DNA binding to polymerase (EMSA)", "setting": "pol η binding to DNA", "value": "does not inhibit DNA binding"}, {"measurement": "EC50", "setting": "GM12878 cells; another study", "value": "> 100", "unit": "µM"}, {"measurement": "EC50", "setting": "GM12878 cells; one study", "value": "> 1000", "unit": "µM"}, {"measurement": "IC50", "setting": "[4]", "value": 80, "unit": "µM"}, {"measurement": "Ki", "setting": "[4]", "value": 26, "unit": "µM"}, {"measurement": "α", "setting": "[4]; [7]", "value": "0.48 (0.23, 0.74)"}, {"measurement": "β", "setting": "[4]; [8]", "value": "0.16 (0.09, 0.23)"}, {"measurement": "inhibition mechanism versus dCTP", "setting": "[4]; steady-state kinetic analysis", "value": "mixed-type noncompetitive"}, {"measurement": "crossing of blood–brain and blood–cerebrospinal fluid barriers", "setting": "[5]", "value": "crosses the blood–brain and blood–cerebrospinal fluid barriers"}, {"measurement": "IC50", "setting": "[6]", "value": 0.8, "unit": "µM"}, {"measurement": "Ki", "setting": "[6]", "value": 8.3, "unit": "µM"}, {"measurement": "α", "setting": "[6]; [7]", "value": "0.51 (0.24, 0.78)"}, {"measurement": "β", "setting": "[6]; [8]", "value": "0.07 (0.02, 0.12)"}, {"measurement": "inhibition mechanism versus dCTP", "setting": "[6]; steady-state kinetic analysis", "value": "mixed-type noncompetitive"}]}]}
